Test results reported in ChEMBL document CHEMBL1136750, “Synthesis and evaluation of a novel nonsteroidal-specific endothelial cell proliferation inhibitor” (2003).

Key:
[1] = target: Estrogen receptor beta (Homo sapiens) (UniProt Q92731); assay: In vitro displacement of 0.5 nM [3H]E2 from human Estrogen receptor beta at 10 uM
HUVEC [2] = assay: In vitro inhibition of primary human umbilical vein endothelial cell (HUVEC) proliferation at 0.01 uM; assay type: functional; conditions: values are per cent of control
Summary of the method: (§1)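 bFGF-stimulated HUVEC proliferation; cells incubated with bFGF alone or with increasing compound concentrations. Cell counts remaining normalized: maximal bFGF response = 100%, wells without bFGF (starved) = 0%. Mean ± SEM, n = 11 or n = 5 depending on experiment.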

HUVEC [3] = assay: IIn vitro inhibition of primary human umbilical vein endothelial cell (HUVEC) proliferation at 0.1 uM; assay type: functional; conditions: values are per cent of control; summary of the method: as §1
HUVEC [4] = assay: In vitro inhibition of primary human umbilical vein endothelial cell (HUVEC) proliferation at 1 uM; assay type: functional; conditions: values are per cent of control; summary of the method: as §1
HUVEC [5] = assay: In vitro inhibition of primary human umbilical vein endothelial cell (HUVEC) proliferation at 10 uM; assay type: functional; conditions: values are per cent of control; summary of the method: as §1
HUVEC [6] = assay: In vitro inhibition of primary human umbilical vein endothelial cell (HUVEC) proliferation at 3 uM; assay type: functional; conditions: values are per cent of control; summary of the method: as §1

Chain of Estrogen receptor beta (Homo sapiens) (Q92731 whole entry): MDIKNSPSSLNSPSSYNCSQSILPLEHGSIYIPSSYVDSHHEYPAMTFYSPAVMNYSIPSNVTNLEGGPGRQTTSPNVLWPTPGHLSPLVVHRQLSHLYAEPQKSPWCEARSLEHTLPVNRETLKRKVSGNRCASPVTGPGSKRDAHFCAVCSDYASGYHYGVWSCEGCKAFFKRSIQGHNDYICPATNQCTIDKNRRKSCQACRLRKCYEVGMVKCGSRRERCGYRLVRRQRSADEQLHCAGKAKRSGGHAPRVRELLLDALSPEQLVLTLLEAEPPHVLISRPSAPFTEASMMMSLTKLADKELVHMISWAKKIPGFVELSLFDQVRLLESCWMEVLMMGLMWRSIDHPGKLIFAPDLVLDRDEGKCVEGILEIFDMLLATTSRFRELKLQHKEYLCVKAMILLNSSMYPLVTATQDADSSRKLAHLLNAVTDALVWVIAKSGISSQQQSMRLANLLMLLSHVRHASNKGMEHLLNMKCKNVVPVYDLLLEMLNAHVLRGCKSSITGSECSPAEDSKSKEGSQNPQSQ

Compound	Binding [1]	growth, % of control at 0.01 µM (HUVEC [2])	growth, % of control at 0.1 µM (HUVEC [3])	growth, % of control at 1 µM (HUVEC [4])	growth, % of control at 10 µM (HUVEC [5])	growth, % of control at 3 µM (HUVEC [6])
COc1cc2c(cc1O)oc(=O)c1cc(C(C)=O)ccc12	90%	90%	100%	85%	10%	60%
COc1cc2c(cc1O)CC[C@@H]1[C@@H]2CC[C@]2(C)[C@@H](O)CC[C@@H]12 [2-METHOXYESTRADIOL]	25%	100%	100%	60%	–	25%
COc1ccc2c(c1)oc(=O)c1cc(C(C)=O)ccc12	100%	100%	90%	85%	25%	30%
